In the library only some 0.7% were active in any assay of this set; here they are far more common.
GC-A act: GC-A (human) enzyme activation; AID 1671463; activation, % at 10 µM; 370,000 tested, 0.14% active; P16066; HEK293 GC-A cells, cGMP TR-FRET, EC30 ANP; 0% at EC30 ANP, 100% saturating ANP; in the data active = activation above about 40%
N-glyco inh: N-linked glycosylation inhibition. D54 ERlucT glycosylation luciferase reporter, 24 h; percent of 100 nM tunicamycin response. reporter increase, % at 12.5 µM. 360,000 tested, 0.23% active;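 active = mean luciferase reporter signal, scaled so untreated is 0 and the glycosylation-blocking control 100, at or above a set limit in every replicate; inconclusive = mean reaches the limit but not every replicate does; inactive = mean below the limit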;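 also: luciferase carries N-glycosylation sites so blocking glycosylation raises the light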
XiGFP reactiv: reactivates the inactive X chromosome in mouse fibroblasts; activation, % at 7.58 µM; XiGFP mouse fibroblasts, % GFP-positive cells imaging, 3 d; cells co-treated with 5-aza-dC sensitizer; scaled so ellipticine positive control = 100%; 360,000 tested, 0.055% active;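 active = mean normalized replicate activation at least 10% and every replicate at or above 10%; inconclusive = only one of the two criteria met; inactive = mean below 10% and not all replicates reach 10%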
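Schedule: 3 d treatment, 15 min room-temperature fixation; system: 68-5-11 XiGFP fibroblast line; buffer or medium: DMEM plus 5-aza-dC sensitizer; control set: ellipticine 6 µM positive control; compound: one concentration, pinned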
NPR2 activator: GC-B (human) receptor activation; 370,000 tested, 0.11% active; P20594; activation, % at 10 µM; HEK293-GC-B cells, CNP EC30, cGMP TR-FRET; 0% at EC30 CNP, 100% saturating CNP;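 active = activation at 10 µM reaching about 35% in either raw or pattern-adjusted values, limit read from the data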
CaV13 FRET inh: Primary screen for inhibitors of IQ motif and Ca2+-dependent inactivation inhibitor domain binding in CACNA1D, Förster resonance energy transfer in living cells, … | HEK cells, CFP/YFP FRET ICDI-IQ, plate reader, 10 min; percent FRET-ratio fall versus neutral wells | inhibition, % at 12.3 µM | 340,000 tested, 0.098% active;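 active = mean replicate inhibition of at least 30% and at least 1% of replicates passing that level; inconclusive = only one of the two criteria is met; inactive = neither criterion is met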
Vif imaging: blocks HIV Vif function | 340,000 tested, 0.35% active | AID 602346 | HEK293T cells, Vif self-association by quenched fluorescence, imaging, 24 h | inhibition, % at 7.49 µM; in the data active = inhibition above about 50%, passing the limit was not always enough; inconclusive = no clear call, values can overlap the other calls; inactive = below about 31%
A number is an active result; i = inactive; ? = inconclusive; nt = no result shown; + = active, no number; ! = repeats disagree.

SMILES	GC-A act	N-glyco inh	XiGFP reactiv	NPR2 activator	CaV13 FRET inh	Vif imaging
CCNc1nc2c(c(=O)n(C)c(=O)n2C)n1Cc1ccc(Cl)cc1	i	i	i	i	i	i
CCOC(=O)C(=Cc1ccc(-c2ccsc2C(=O)OC)o1)C(=O)OCC	i	?	nt	i	i	i
NNc1nc(-c2ccccc2)cc(-c2ccccc2O)n1	i	i	nt	i	i	i
COc1cc(-c2cc(=O)c3c(O)c(OC)c(OC)cc3o2)cc(OC)c1O	i	i	nt	i	nt	89
CCOc1cc(-c2c(C#N)c(N)nc3c2CCCC3C)ccc1O (stereo not drawn)	i	i	nt	i	i	i
Cc1[nH]c2ccccc2c1/C=N/Nc1ccc([N+](=O)[O-])cc1	i	i	75	i	i	i
CO[C@H]1CN(C)C(=O)c2ccc(NC(=O)NC(C)C)cc2OC[C@@H](C)N(C(=O)CN(C)C)C[C@@H]1C	nt	nt	i	nt	nt	nt
COc1ccc2nc(C)cc(Nc3ccc(N4CCN(C)CC4)cc3)c2c1	i	66.6	i	i	i	i
CNC[C@H]1Oc2ccc(NC(=O)NC(C)C)cc2CC(=O)N([C@@H](C)CO)C[C@H]1C	nt	nt	i	nt	nt	nt
CCC(=O)N[C@H]1C=C[C@H](CC(=O)NCc2ccc(OC)cc2)O[C@@H]1CO	nt	nt	i	nt	nt	nt
COc1ccc(F)cc1-c1cc(NC(C)=O)c2ncc(-c3cc(OC)c(OC)c(OC)c3)n2c1	i	i	i	i	i	68
O=C1C2C3C=CC(C4CC34)C2C(=O)N1/N=C/c1c[nH]c2ccccc12 (stereo not drawn)	i	i	i	i	i	90.5
CCNc1nc2c(c(=O)n(Cc3ccccc3)c(=O)n2C)n1Cc1ccccc1	i	i	nt	40	nt	i
COC(=O)c1cc(/C=C/c2ccccc2)on1	59	i	nt	i	nt	i
CC/C(C)=N\Nc1nc(-c2cc3cc(OC)ccc3oc2=O)cs1	i	i	i	i	+	i
COc1ccc(NC(=O)CC2SC(=NCC3CCCO3)NC2=O)cc1 (stereo not drawn)	i	i	i	i	i	i
N#CC1=C(N)OC2=C(C(=O)CCC2)C1c1cc2c(cc1Br)OCO2 (stereo not drawn)	i	i	i	i	60	i
C[C@@H]1CCCCO[C@H](CN(C)C(=O)Nc2ccc(F)cc2)[C@H](C)CN([C@H](C)CO)C(=O)c2cc(NC(=O)Cc3ccccc3)ccc2O1	nt	nt	i	nt	nt	nt
O=C(NC1CCCCC1)c1cccc2c1C(=O)c1ccc(-c3ccc(OC(F)(F)F)cc3)cc1S2(=O)=O	i	i	i	i	i	i
CCOc1cc(S(=O)(=O)N(CC)CC)ccc1Cl	i	i	i	i	i	i
O=C(c1cccc(Cl)c1)N1CCC2(CC1)NCCc1[nH]cnc12	i	i	i	i	i	52.3
CCCCSc1nnc(CCC)n1N	i	i	nt	i	i	i
CCN1[C@@H]2c3ccc(-c4ccccc4F)c(=O)n3C[C@@H]2[C@@H](CO)[C@@H]1C(=O)NC1CCCC1	nt	nt	i	nt	nt	nt
CC(=O)N1CC2(C1)[C@H](c1ccc(-c3ccc(C#N)cc3)cc1)[C@@H](CO)N2C(=O)C1CC1	nt	nt	i	nt	nt	nt
COc1ccc(CC(=O)Nc2ccc(-c3ccc4nnc(C)n4n3)cc2)cc1OC	i	30	i	i	i	i
SMILES	GC-A act	N-glyco inh	XiGFP reactiv	NPR2 activator	CaV13 FRET inh	Vif imaging
CC(C)NC(=O)N1[C@H](CO)[C@H]2c3ccccc3N(C(=O)Nc3ccccc3)C[C@H]21	nt	nt	i	nt	nt	nt
COc1ccccc1-c1c(C#N)c(N)nc2c1CCc1ccccc1-2	i	32	i	i	i	i
CC(C)C(=O)Nc1ccc2c(c1)C(=O)N(C)[C@H]1CC[C@@H](CC(=O)NCc3ccc(F)cc3)O[C@@H]1CO2	nt	nt	i	nt	nt	nt
Cc1ccc(C(=O)NC(CCc2ccccc2)C(=O)O)cc1 (stereo not drawn)	i	i	i	i	i	118
COc1ccc(-c2nn(-c3ccccc3)cc2/C=N/NC(=S)NC(C)C)cc1OC	i	i	i	42	i	i
Cc1cccn2c(=O)c3cc(C(=O)NC(C)c4ccccc4)c(=N)n(CCCn4ccnc4)c3nc12 (stereo not drawn)	i	i	nt	i	75.3	i
CCn1c(COc2cccc(OC)c2)nnc1SCC(=O)NC1CCCC1	i	i	i	i	i	51
CCN1CC=C2C(C#N)=C(N)C(C#N)(C#N)C(CCc3ccccc3)C2C1 (stereo not drawn)	i	i	nt	i	i	79
CCn1c(=N)c(C(=O)NC)cc2c(=O)n3cccc(C)c3nc21	i	i	nt	i	nt	i
C[C@H](CO)N1C[C@H](C)[C@@H](CN(C)S(=O)(=O)c2ccc(F)cc2)Oc2ccc(NC(=O)Nc3ccc4c(c3)OCO4)cc2CC1=O	nt	nt	i	nt	nt	nt
C[C@H](CO)N1C[C@H](C)[C@H](CN(C)C)Oc2ncc(C#Cc3ccccc3)cc2C1=O	nt	nt	i	nt	nt	nt
Cc1nc(Sc2nnnn2C)c2c3c(sc2n1)CCC3	i	i	nt	i	nt	96.8
Cc1ccc(S(=O)(=O)N2CCN(C(=O)c3n[nH]c(=O)c4ccccc34)CC2)cc1	i	i	i	i	i	i
CCn1nc(C)c(Br)c1-c1nc(-c2cccc(C)c2)no1	i	i	i	i	i	i
COc1ccc(C(NC(=O)CNC(C)=O)C(=O)Nc2ccc3c(c2)OCCO3)cc1 (stereo not drawn)	i	i	nt	i	nt	50.8
CC1C(=O)N(Cc2cn(CCC3OCCCO3)nn2)CCS(=O)(=O)N1Cc1ccc(-c2ccccc2)cc1 (stereo not drawn)	i	i	i	i	i	i
Cc1cccc(C2CC3(CC(C)(C)NC(=S)N3)Oc3cc(O)ccc32)c1 (stereo not drawn)	i	i	i	i	i	i
COc1ccc(CCNc2nnc(Sc3nnnn3-c3ccccc3)s2)cc1OC	i	i	nt	i	i	139.2
COCCCN1C(=O)C(CC(=O)NCc2cccc3ccccc23)CC(C(=O)N2CCOCC2)=C1C (stereo not drawn)	i	i	i	i	i	67
N#C/C(=C/c1ccc(-c2ccc(S(N)(=O)=O)cc2)o1)C(=O)Nc1ccccc1	i	i	i	i	i	i
CCN(CC)CCNC(=O)c1cc2c(-c3ccc(Cl)cc3)nn(C)c2s1	i	36.0	i	i	i	i
O=C(COc1ccccc1CNCc1ccccc1)Nc1ccccc1	i	47	nt	i	i	i
CC(C)(C)OC(=O)N1CCN(C(=O)c2ncn(Cc3ccccc3)c2C(=O)N2CCN(C(=O)OC(C)(C)C)CC2)CC1	i	i	i	i	i	i
Cc1[nH]c2ccccc2c1/C=N/NC(=O)c1cccc([N+](=O)[O-])c1	i	i	i	i	i	i
C[C@@H]1CN([C@@H](C)CO)C(=O)c2cccc(NC(=O)C3CCCCC3)c2O[C@@H]1CN(C)Cc1ccc(C(=O)O)cc1	nt	nt	i	nt	nt	nt
